Compound activity: PubChem BioAssay, The Scripps Research Institute Molecular Screening Center
Sampled rows, rich in hits. Any-hit rate of the full collection: about 4.3%.
GalR3 antag = antagonists of human GalR3. 360,000 compounds, 0.44% hits. HEK293 GalR3-CNG cAMP membrane potential fluorescence; galR3 body fused to GalR1 C-terminus. O60755. inhibition, % at 3 µM;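 active = inhibition above the screen-wide average plus 3 SD, cut at about 13% in these data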;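 note: forskolin and galanin both at EC90 stimulate the cells; cAMP rise reported by CNG channel membrane potential dye signal; 0% = forskolin plus galanin with DMSO and 100% = forskolin alone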
Target sequence (O60755 1-299 limits assumed): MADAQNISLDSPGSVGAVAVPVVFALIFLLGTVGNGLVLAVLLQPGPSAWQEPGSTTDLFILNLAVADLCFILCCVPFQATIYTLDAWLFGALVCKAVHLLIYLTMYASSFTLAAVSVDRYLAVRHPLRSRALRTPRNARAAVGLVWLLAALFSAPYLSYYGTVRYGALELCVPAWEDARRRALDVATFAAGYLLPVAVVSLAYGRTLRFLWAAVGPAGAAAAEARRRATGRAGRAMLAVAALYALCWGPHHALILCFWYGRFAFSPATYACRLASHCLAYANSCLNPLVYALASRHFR
TAAR1 ag = agonists of human TAAR1; Q96RJ0; CHO RD-HGA16 TAAR1, Fluo-8 calcium fluorescence; vehicle wells 0%, saturating PEA agonist 100%; activation, % at 3 µM; 360,000 compounds, 0.99% hits; AID 624467;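 active = activation above the mean activation of all test compounds in the run plus 3 SD, cut at about 38% in these data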
Target sequence (Q96RJ0 whole entry, looked up): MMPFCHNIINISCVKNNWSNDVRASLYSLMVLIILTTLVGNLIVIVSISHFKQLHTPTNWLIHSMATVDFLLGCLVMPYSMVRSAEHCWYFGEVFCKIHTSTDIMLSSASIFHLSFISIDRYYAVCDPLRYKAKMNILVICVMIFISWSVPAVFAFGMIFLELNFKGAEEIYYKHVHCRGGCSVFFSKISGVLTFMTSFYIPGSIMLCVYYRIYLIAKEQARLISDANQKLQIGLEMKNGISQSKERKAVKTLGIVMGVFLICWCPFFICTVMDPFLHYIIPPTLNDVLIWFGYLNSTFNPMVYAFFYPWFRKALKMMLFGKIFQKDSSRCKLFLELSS
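System: CHO-derived RD-HGA16 cells with stable Gα16 and human TAAR1. Times: 17-24 h plating, Fluo-8 75 min 37 °C, 30 min RT. Measured by: calcium-sensitive Fluo-8 signal, excitation 470-495, emission 515-575 nm. Read-out basis: % activation relative to PEA EC100 response. Control set: DMSO and PEA EC100. Repeats: no replicates (n 1).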
OX1R antag-1 = human HCRTR1 antagonism; AID 434989; 330,000 compounds, 0.43% hits; inhibition, % at 5 µM; CHO/OX1R cells, Fluo-8 calcium fluorescence, orexin A;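 active = inhibition above its plate's threshold, mean inhibition of all tested compounds on the plate plus 3 SD, cut at about 37% in these data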;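 note: 0% = orexin A challenge wells and 100% = SB-334867-A antagonist wells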
TAAR1 antagonist = human TAAR1 antagonism; 360,000 compounds, 1.5% hits; inhibition, % at 3 µM; Q96RJ0; CHO RD-HGA16 TAAR1, Fluo-8 calcium fluorescence, antagonist; AID 624466;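 active = inhibition above a per-plate cutoff, the mean inhibition of test compounds on that plate plus 3 SD, cut at about 49% in these data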;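 note: 0% = DMSO plus EC80 beta-PEA response and 100% = DMSO alone without agonist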
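test system = CHO RD-HGA16 cells bearing hTAAR1 | replication = singlicate | controls = DMSO-only wells and EC80 β-PEA-stimulated wells | reagent = EC80 β-phenethylamine stimulus | read-out basis = percent inhibition of PEA-evoked calcium signal, max/basal emission ratio | schedule = seeding 17-24 h prior, 75-min 37 °C, 30-min RT dye loading | signal = kinetic Fluo-8 calcium fluorescence measurement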
OX1R antag-2 = OX1R (human) antagonism | inhibition, % at 6.6 µM | AID 485270 | 330,000 compounds, 1.8% hits | OX1R-expressing cells, FRET antagonist read-out | O43613; in the data active = inhibition mostly above about 38%, no sharp cut-off; inactive = mostly below about 40%;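 note: 0% = agonist challenge alone and 100% = reference antagonist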
CHO parental Ca = signal in parental CHO cells, OX1R antagonist counter-screen; parental CHO-K1, ATP-induced calcium, Fluo-8 fluorescence; inhibition, % at 5.6 µM; 330,000 compounds, 0.63% hits; AID 463079;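 active = inhibition above that plate's mean sample inhibition plus 3 SD, cut at about 26% in these data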;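 note: 0% = ATP-challenged DMSO wells and 100% = DMSO wells without ATP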
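Material – parental CHO cells · Reagent – ATP stimulus · Compound – single nominal dose of 5.6 µM per compound · Detection – Fluo-8 fluorescence · Read-out basis – percent inhibition of calcium signal · Controls – ATP-challenged DMSO wells low, unchallenged DMSO wells high · Repeats – no replicates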
nonsel antag count = nonselective antagonist in TAAR1 antagonist counter-screen | inhibition, % at 3 µM | 2,400 compounds, 77% hits | counterscreen cell line, calcium fluorescence, antagonist mode | AID 651780 | shares compounds with TAAR1 antagonist; in the data active = inhibition above about 22%;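 note: CHO-Ga16 host cells stimulated with ATP at an EC80 level; 0% = agonist EC80 plus vehicle and 100% = vehicle without agonist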
TAAR1 antag conf = confirmation of human TAAR1 antagonists; inhibition, % at 3 µM; shares compounds with TAAR1 antagonist; 2,400 compounds, 40% hits; TAAR1-expressing cells, fluorescence antagonist read-out; AID 651785; in the data active = inhibition above about 49%;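 note: CHO-Ga16 host cells challenged with agonist PEA near its EC80; 0% = agonist at EC80 plus vehicle and 100% = vehicle with no agonist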
Ga16 ag counter = counter-screen for TAAR1 antagonists: nonselective Ga16 agonists. shares compounds with TAAR1 antagonist. Ga16-expressing cells, calcium fluorescence, agonist counterscreen. AID 651953. 2,400 compounds, 18% hits. activation, % at 3 µM; in the data active = activation above about 12%;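 note: 0% = vehicle wells and 100% = saturating stimulus response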
TAAR1 ag count = TAAR1 agonism, antagonist counter-screen | hTAAR1 cell line, fluorescence activation, agonist mode | shares compounds with TAAR1 antagonist | 2,400 compounds, 2% hits | activation, % at 3 µM; in the data active = activation above about 37%;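 note: CHO cells stably expressing TAAR1 with calcium dye readout; 0% = DMSO vehicle and 100% = full agonist response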
* hit, by the source's call; x = not tested or not shown.

SMILES | GalR3 antag | TAAR1 ag | OX1R antag-1 | TAAR1 antagonist | OX1R antag-2 | CHO parental Ca | nonsel antag count | TAAR1 antag conf | Ga16 ag counter | TAAR1 ag count
CC(C)[C@H]1COCCS(=O)(=O)N1Cc1ccccc1-c1cccc(Cl)c1 | -3 | 1 | 11 | -24 | 13 | -35 | x | x | x | x
C=CCNC(=O)CN1N=C(c2ccc(C)cc2)CCC1=O | -11 | 10 | -14 | -3 | 13 | -13 | x | x | x | x
CN(C)c1ccc(CNC(=O)/C=C/[C@H]2O[C@@H](n3ccc(=O)[nH]c3=O)[C@H](O)[C@@H]2O)cc1 | 3 | 2 | x | -11 | x | x | x | x | x | x
O=C(COC(=O)c1cccc(N2C(=O)C3CC=CCC3C2=O)c1)c1ccccc1 (configuration not stated) | -13 | 13 | -23 | 55* | 0 | -15 | 19 | 39 | 10 | 7
C=C(C)C(O)CC/C(C)=C/Cc1c(O)ccc(C(=O)/C=C/c2ccc(O)cc2)c1O (configuration not stated) | -9 | 9 | 30 | 70* | 2 | 31* | 29* | 29 | 7 | 7
Brc1ccc(CSc2ccc3nnc(-c4cccnc4)n3n2)cc1 | -5 | 7 | -24 | 60* | 15 | -16 | 25* | 39 | 9 | 13
Cc1ccccc1NC(NC(=O)c1cccs1)C(Cl)(Cl)Cl (configuration not stated) | -10 | 13 | -20 | 52* | 42 | -16 | 20 | 38 | 13* | 16
Cc1c(NC(=O)c2cc(-c3ccccc3)nc3ccccc23)c(=O)n(-c2ccccc2)n1C | -5 | 14 | -10 | 59* | 13 | -20 | 28* | 50* | 10 | 10
O=C(Nc1ccccc1OC(=O)c1ccc(Cl)cc1)c1ccc(Cl)cc1 | -2 | 0 | -13 | 54* | 6 | -23 | -2 | 53* | 1 | 9
O=C(Nc1nc(-c2ccccn2)cs1)C1COc2ccccc2O1 (configuration not stated) | 2 | 8 | -8 | 105* | 10 | -16 | 22* | 33 | 6 | 3
COC(=O)c1cc2c(c3c4cc(F)ccc4n(S(=O)(=O)c4cccc(C)c4)c13)C(=O)N(Cc1ccc(N(C)C)cc1)C2 | -4 | -1 | x | -9 | x | x | x | x | x | x
CCOC(=O)c1cnc(SCCc2ccccc2)nc1N | 4 | -3 | -37 | -9 | 18 | -5 | x | x | x | x
CCCCNc1nc(CC)c2c(c1C#N)CCCC2 | -1 | 1 | -10 | -9 | 18 | -8 | x | x | x | x
CCOC(=O)C1(C)CCCN(C(=O)c2ccccc2C(F)(F)F)C1 (configuration not stated) | -7 | 0 | x | -10 | x | x | x | x | x | x
CCCN(CC(=O)Nc1ccccc1C)C(=O)C1CCN(c2ncnc3sc(C)c(C)c23)CC1 | -1 | 10 | -38 | 60* | 27 | -30 | 31* | 51* | 7 | 5
Cc1ccccc1OCC(=O)NNC(=O)C1CCN(c2ncnc3sc(C)c(C)c23)CC1 | -4 | 24 | -27 | 70* | 22 | -14 | 39* | 57* | 13* | 30
CCSc1nc2cc(OC)c(OC)cc2c(=O)n1CCc1ccccc1 | -7 | -2 | -28 | 22 | 5 | -19 | x | x | x | x
CCOc1ccc2ncc(S(=O)(=O)c3ccccc3)c(N3CCC4(CC3)OCCO4)c2c1 | 10 | 4 | -18 | 49* | 33 | -32 | 13 | 42 | 3 | 3
COc1ccc(S(=O)(=O)N2CCN(c3nc(-c4cccnc4)nc4ccccc34)CC2)cc1 | -7 | 4 | -7 | 37 | 2 | -27 | x | x | x | x
CCn1nnc(-c2ccccc2NS(=O)(=O)c2ccc(S(=O)(=O)N3CCCCCC3)cc2)n1 | -10 | 15 | 3 | -1 | 14 | -19 | x | x | x | x
CCCS(=O)(=O)c1c(S(=O)(=O)CCC)c2c3ccccc3ccn2c1C(=O)OC | -2 | 9 | -43 | 49* | 22 | -30 | 16 | 32 | 6 | 4
N#CC(C#N)=C1C=CC=CN1/C(=C\c1ccccc1Cl)C(=O)c1ccccc1 | 3 | 8 | 7 | 56* | 8 | -4 | 49* | 59* | 6 | 2
Cc1ccc(Cl)cc1NC(=O)Nn1cnnc1 | 4 | 1 | 0 | 62* | 2 | -4 | 2 | -1 | 0 | 0
CC(C)(C)N1C(=O)c2ccc(C(=O)Nc3ccc(O)cc3)cc2C1=O | 0 | 12 | 2 | 63* | 17 | -11 | 24* | 26 | 7 | 6
Cc1ccc(CCNC(=O)C2CCCN(c3nc4ccccc4o3)C2)cc1 (configuration not stated) | -4 | 12 | -37 | 50* | 21 | -22 | 23* | 31 | 4 | 1
SMILES | GalR3 antag | TAAR1 ag | OX1R antag-1 | TAAR1 antagonist | OX1R antag-2 | CHO parental Ca | nonsel antag count | TAAR1 antag conf | Ga16 ag counter | TAAR1 ag count
O=C(NCCCN1CCOCC1)c1ccccc1N1C(=O)[C@@H]2Cc3c([nH]c4ccccc34)C(c3ccccc3)N2C1=O (some centres not stated) | -6 | 3 | x | -5 | x | x | x | x | x | x
COc1ccccc1N(C)S(=O)(=O)c1ccc(C(=O)N(C)Cc2ccc(OC(F)F)cc2)cc1 | -2 | 15 | x | 85* | x | x | 45* | 74* | 13* | 11
Fc1ccc(NC(=S)NC2CCN(Cc3ccccc3)CC2)cc1 | -7 | 10 | -13 | -15 | 15 | -5 | x | x | x | x
CCSc1ccc([C@@H]2[C@H]3C(=O)N(C)C(=O)[C@H]3[C@]3(C(=O)OC)CCCCN23)cc1OC | -1 | 4 | 18 | -8 | 58 | -14 | x | x | x | x
Nc1nnc(SCC(=O)NCCNC(=O)CSc2nnc(N)s2)s1 | -4 | 3 | -3 | -22 | 7 | 3 | x | x | x | x
O=C(O)CC(CC(=O)Nc1ccc(-n2ccc(C(F)(F)F)n2)cc1)c1ccccc1 (configuration not stated) | -3 | 11 | -17 | -9 | 12 | 0 | x | x | x | x
O=C(Nc1c2c(nn1-c1ccccc1)CS(=O)C2)c1ccc(S(=O)(=O)N2CCOCC2)cc1 (configuration not stated) | -2 | 2 | 1 | 51* | 13 | -8 | 5 | 0 | 2 | 7
COc1ccc(-n2nc(C(=O)NCC(=O)N(C)Cc3ccccc3)c3ccccc3c2=O)c(OC)c1 | -4 | -1 | -8 | 7 | 1 | -16 | x | x | x | x
CC(=O)c1ccc(N2CCN(C(=O)c3cc4c(-c5ccccc5F)nn(C)c4s3)CC2)cc1 | x | 1 | -25 | 55* | 13 | -3 | 26* | 34 | 6 | 4
